# Measured values collected from several papers.
# Compare with care: the assays were run in different laboratories.
# Target: Serine/threonine-protein kinase Nek11 (NEK11, Homo sapiens, UniProt Q8NG66)
# Sequence (Q8NG66 1-645, as in one of the studies): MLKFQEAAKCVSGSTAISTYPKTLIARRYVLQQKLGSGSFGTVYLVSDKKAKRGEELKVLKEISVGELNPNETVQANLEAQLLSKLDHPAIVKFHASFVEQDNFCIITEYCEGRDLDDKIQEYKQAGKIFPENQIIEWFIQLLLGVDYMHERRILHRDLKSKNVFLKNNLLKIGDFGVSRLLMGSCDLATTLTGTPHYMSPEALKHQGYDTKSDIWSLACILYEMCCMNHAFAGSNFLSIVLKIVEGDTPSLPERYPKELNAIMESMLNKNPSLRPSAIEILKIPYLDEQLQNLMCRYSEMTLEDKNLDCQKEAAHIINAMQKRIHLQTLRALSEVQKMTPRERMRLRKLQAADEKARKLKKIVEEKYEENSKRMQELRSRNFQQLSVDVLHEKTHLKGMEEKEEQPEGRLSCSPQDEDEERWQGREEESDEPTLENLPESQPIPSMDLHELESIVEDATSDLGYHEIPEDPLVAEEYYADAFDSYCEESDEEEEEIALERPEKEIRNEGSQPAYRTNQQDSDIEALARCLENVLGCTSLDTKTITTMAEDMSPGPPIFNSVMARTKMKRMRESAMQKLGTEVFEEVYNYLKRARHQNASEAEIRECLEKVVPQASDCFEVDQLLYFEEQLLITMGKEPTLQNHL
Structure (SMILES),read-out,mode,method,concentration,quantity,result
C[C@H](c1ccc(F)cc1)N(Cc1cccc(C(=O)O)c1)C(=O)c1cnc2ccccc2c1,cell-free assay,,competition with immobilised ligand,1 µM,remaining binding,82%
Cc1cc(NC(=O)c2cccc3cc(-c4cccc5[nH]nc(N)c45)ccc23)ccc1F,enzyme activity,inhibitor,,0.1 µM,activity vs control,91%
Cc1ccc(Nc2nccc(N(C)c3ccc4c(C)n(C)nc4c3)n2)cc1S(N)(=O)=O,enzyme activity,inhibitor,,10 µM,inhibition,23%
Cc1ccc(NC(=O)c2ccc(C)c(C(F)(F)F)c2)cc1C#Cc1nn(C2CCC(O)CC2)c2ncnc(N)c12 (centres unmarked),cell-free assay,,,10 µM,remaining signal,50%
CCCOc1ccc(OC)c(F)c1C(=O)c1ccc(C(=O)N[C@@H]2CNC[C@H]2NC(=O)c2ccc3[nH]ncc3c2)cc1,enzyme activity,inhibitor,,10 µM,remaining activity,45%
C[C@@H]1CCN(C(=O)CC#N)C[C@@H]1N(C)c1ncnc2[nH]ccc12,cell-free assay,inhibitor,,0.5 µM,remaining signal,91.7%
CC(=O)N1CCC(c2ccc(C(=O)NC(=N)N)cc2C(F)(F)F)CC1,cell-free assay,,competition with immobilised ligand,1 µM,remaining binding,100%
O=C(Nc1cnn(-c2csc(C(=O)NC3COC3)c2)c1)Nc1c(F)cccc1Cl,enzyme activity,inhibitor,,5 µM,remaining activity,89.5%
COc1cc2ncnc(Nc3ccc(F)c(Cl)c3)c2cc1OCCCN1CCOCC1,cell-free assay,,,0.5 µM,remaining signal,109%
CN([C@@H]1CCc2c(CC(=O)O)c3ccccc3n2C1)S(=O)(=O)c1ccc(F)cc1,cell-free assay,,competition with immobilised ligand,1 µM,remaining binding,100%
CC(C)(C)c1nc(-c2cccc(NS(=O)(=O)c3c(F)cccc3F)c2F)c(-c2ccnc(N)n2)s1,enzyme activity,inhibitor,radiometric,1 µM,remaining activity,1%
CN1CC(Oc2cnc(C#N)cc2-c2ccn3nc(NC(=O)C4CC4)cc3c2)C1,enzyme activity,inhibitor,,1 µM,inhibition,11%
CNC(=O)c1cc(Oc2ccc(NC(=O)Nc3ccc(Cl)c(C(F)(F)F)c3)cc2)ccn1,enzyme activity,inhibitor,,0.3 µM,inhibition,5%
NS(=O)(=O)c1cc(NC(=O)C2(c3ccccc3Cl)CC2)ccc1Oc1cccc(Cl)c1,cell-free assay,,competition with immobilised ligand,1 µM,remaining binding,100%
CCN(CC)CCNC(=O)c1c(C)[nH]c(/C=C2\C(=O)Nc3ccc(F)cc32)c1C,enzyme activity,inhibitor,,0.3 µM,inhibition,16%
COc1cc(-c2cn(C3CCc4c(F)cccc4N(CC(F)(F)F)C3=O)nn2)ccc1-n1cnc(C)c1 (centres unmarked),cell-free assay,,competition with immobilised ligand,1 µM,remaining binding,100%
N#CCCc1ccc2c(c1)-c1[nH]c3ccc([N+](=O)[O-])cc3c1CC(=O)N2,cell-free assay,,,0.5 µM,remaining signal,101%
CS(=O)(=O)N1CCCC(NC(=O)[C@H](CCC2CCCCC2)NC(=O)c2ccc(CNc3ncnc4c3nnn4-c3ccccc3)cc2)C1 (some centres unmarked),cell-free assay,,competition with immobilised ligand,0.1 µM,remaining binding,100%
Cc1sc(C(=O)NC2COC2)cc1-n1cc(NC(=O)Nc2c(F)cccc2Cl)cn1,enzyme activity,inhibitor,,10 µM,remaining activity,70%
O=C1NC(=O)c2cc(Nc3ccc(F)cc3)c(Nc3ccc(F)cc3)cc21,cell-free assay,,,0.5 µM,remaining signal,103%
